Results on one compound are retold here after ChEMBL document CHEMBL4402612, “Heterodimeric Analogues of the Potent Y1R Antagonist 1229U91, Lacking One of the Pharmacophoric C-Terminal Structures, Retain Potent Y1R Affinity and Show Improved Selectivity over Y4R” (J Med Chem, 2020).

In assay [1] the target is T1, Neuropeptide Y receptor type 1 (Homo sapiens, UniProt P25929).
T1 sequence (P25929 whole entry): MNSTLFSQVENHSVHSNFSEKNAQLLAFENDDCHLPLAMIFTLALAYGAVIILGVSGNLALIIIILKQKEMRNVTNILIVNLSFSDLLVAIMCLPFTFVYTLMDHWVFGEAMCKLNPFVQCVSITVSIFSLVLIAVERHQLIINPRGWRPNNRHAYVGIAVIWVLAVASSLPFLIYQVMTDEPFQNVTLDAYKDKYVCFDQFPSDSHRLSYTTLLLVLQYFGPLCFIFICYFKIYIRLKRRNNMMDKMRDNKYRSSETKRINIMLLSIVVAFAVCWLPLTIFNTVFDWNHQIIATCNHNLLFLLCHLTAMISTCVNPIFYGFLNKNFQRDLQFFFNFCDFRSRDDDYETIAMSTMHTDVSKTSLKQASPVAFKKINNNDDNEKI
In words: Displacement of (sCy5)-[Lys2 Arg4]-BVD15 from GFP-tagged Y1R in human HEK293T cells assessed as inhibitory constant incubated for 5 mins followed by (sCy5)-[Lys2 Arg4]-BVD15 addition and measured after 30 mins by fluorescence based assay. It is filed as cell-based.

The target of assay [2] is T2, Neuropeptide Y receptor type 4 (Homo sapiens, UniProt P50391). In words: Displacement of (sCy5)-[Lys2 Arg4]-BVD15 from GFP-tagged Y4R in human HEK293T cells assessed as inhibitory constant incubated for 5 mins followed by (sCy5)-[Lys2 Arg4]-BVD15 addition and measured after 30 mins by fluorescence based assay. It is filed as cell-based. In short, it runs like this:
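Competitors (10^-10–10^-6 M) added in HBSS/0.1% BSA with H33342 for 5 min, then 100 nM final (sCy5)-[Lys²Arg⁴]-BVD15 for 30 min at 37 °C. Washed and imaged confocally; granule counts per cell. Non-specific binding with 100 nM PP.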

The species named for assay [3] is Homo sapiens. As to the kind of experiment: Selectivity index, ratio of Ki of GFP-tagged Y4R in human HEK293T cells to Ki GFP-tagged Y1R in human HEK293T cells. Format: cell-based. Summed up: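 Ratio of mean Ki values, Y4/Y1, from whole-cell competition binding in tetracycline-induced 293TR Y1-GFP or Y4-GFP cells. Tracer was 100 nM (sCy5)-[Lys²Arg⁴]-BVD15, added after 5 min competitor preincubation, then 30 min at 37 °C, with imaging read-out.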

Assay [4] deals with T2, Neuropeptide Y receptor type 4. As to the kind of experiment: Agonist activity at Y4R in human HEK293T cells assessed as increase in beta-arrestin recruitment incubated for 60 mins by Hoechst 33342 dye based fluorescence analysis.
The target is the same in assay [5]. As to the kind of experiment: Agonist activity at Y4R in human HEK293T cells assessed as increase in beta-arrestin recruitment incubated for 60 mins by Hoechst 33342 dye based fluorescence analysis relative to pancreatic polypeptide.
Assay [6] has as its target T3, Neuropeptide Y receptor type 1 (Homo sapiens) (UniProt P25929).
T3 sequence (whole entry): T1 sequence (P25929 whole entry)
As to the kind of experiment: Potency index, ratio of Ki of compound to Ki of 1229U91 for displacement of (sCy5)-[Lys2 Arg4]-BVD15 from GFP-tagged Y1R in human HEK293T cells assessed as inhibitory constant incubated for 5 mins followed by (sCy5)-[Lys2 Arg4]-BVD15 addition and measured after 30 mins by fluorescence based assay.

SMILES strings stand for the structures. Positions of bridges follow the written chain, without caps; N, C: chain ends. Non-standard residues stand in square brackets, D forms with d. Residues, ends and D or L forms follow the SMILES beside them. Chains are numbered I, II in the order given. Dap = NC[C@H](N)C(=O)O

T2 sequence (P50391 whole entry): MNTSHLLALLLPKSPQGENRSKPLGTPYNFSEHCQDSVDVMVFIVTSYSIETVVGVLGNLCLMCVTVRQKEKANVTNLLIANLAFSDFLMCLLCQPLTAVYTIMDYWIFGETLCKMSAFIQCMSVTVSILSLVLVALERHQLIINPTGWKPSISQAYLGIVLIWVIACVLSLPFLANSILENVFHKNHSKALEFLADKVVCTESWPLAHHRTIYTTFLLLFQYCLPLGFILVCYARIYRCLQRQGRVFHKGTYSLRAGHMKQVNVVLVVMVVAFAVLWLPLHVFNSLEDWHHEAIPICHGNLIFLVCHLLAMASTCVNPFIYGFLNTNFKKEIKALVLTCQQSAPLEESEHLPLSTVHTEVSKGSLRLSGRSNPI

In the case of `CC[C@H](C)[C@H](N)C(=O)N[C@H]1CCC(=O)NC[C@@H](C(=O)N[C@@H](Cc2ccc(O)cc2)C(=O)N[C@@H](CCCNC(=N)N)C(=O)N[C@@H](CC(C)C)C(=O)N[C@@H](CCCNC(=N)N)C(=O)N[C@@H](Cc2ccc(O)cc2)C(N)=O)NC(=O)[C@@H]2CCCN2C(=O)[C@@H](NC(=O)[C@@H](N)[C@@H](C)CC)CCC(=O)NC[C@@H](C(=O)N[C@@H](Cc2ccc(O)cc2)C(=O)N[C@@H](C)C(=O)N[C@@H](CC(C)C)C(=O)N[C@@H](CCCNC(=N)N)C(=O)N[C@@H](Cc2ccc(O)cc2)C(N)=O)NC(=O)[C@@H]2CCCN2C1=O` (I: H-IEP[Dap]YALRY-NH2 / II: H-IEP[Dap]YRLRY-NH2; amide I:2-II:4, I:4-II:2), the Ki in assay [1] was 0.575 nM; in assay [2], 245 nM. In addition, the Ratio Ki in assay [3] came out at 419. The EC50 in assay [4] was 7.59 nM. Further, the Rmax in assay [5] turned out to be 49.1%. Besides, the Ki ratio in assay [6] amounted to 2.
